Test results: ChEMBL document CHEMBL1138962, “Exploration of a new type of antimalarial compounds based on febrifugine” (J Med Chem, 2006)
In brackets after ≈: the same amount, converted by molar mass.

What was measured:
[1] = Therapeutic index; LD50 for ICR mice (Mus musculus)/ED50 against Plasmodium berghei NK65; conditions: read-out: Ratio LD50/ED50
Method in brief: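 Index is mouse LD50 (oral acute toxicity) divided by oral ED50 against P. berghei in mice. For ED50, a 4-day suppressive test was used. Male ICR mice (18-20 g) were inoculated iv with 10⁶ parasitized RBC. Compound was given po in 5% gum arabic 2 h post-infection, then once daily on days 1-3. Parasitaemia was read from tail-blood thin films on day 4.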

Plasmodium falciparum [2] = test: Antimalarial activity against chloroquine-sensitive Plasmodium falciparum FCR3 by pLDH reporter assay; format: functional, organism-based
Method in brief: (§1)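 P. falciparum cultured in human A+ erythrocytes in RPMI-1640 (25 mM HEPES, hypoxanthine, gentamicin) with 10% human plasma, 37 °C, 93% N2/4% CO2/3% O2. Asynchronous parasites at 2.0% hematocrit, 0.5% parasitaemia. Compound added in water or 5% DMSO, 72 h at 37 °C. pLDH read-out: Malstat, then NBT/PES, formazan at 650 nm. EC50 from dose-response curve.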

Plasmodium falciparum [3] = test: Antimalarial activity against chloroquine-resistant Plasmodium falciparum K1 by pLDH reporter assay; format: functional, organism-based; method in brief: as §1
L929 [4] = test: Cytotoxicity against mouse L929 cells by MTT assay; format: functional, cell-based
Method in brief: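 MTT assay in mouse L929 cells (1.8 × 10⁴ cells/well) in RPMI-1640 with 10% FBS. Compound added in distilled water or 10% DMSO (added solution), then 48 h at 37 °C, 5% CO₂. MTT 4 h, formazan dissolved in DMSO, absorbance read at 570 and 655 nm. EC50 from dose-response curve.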

L929 [5] = test: Selectivity for L929 cells over Plasmodium falciparum FCR3 as EC50 ratio; format: functional
Method in brief: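 Ratio of L929 EC50 to P. falciparum FCR-3 EC50. L929 EC50 by 48 h MTT assay. FCR-3 EC50 by pLDH assay: asynchronous parasites in human erythrocytes (2.0% hematocrit, 0.5% parasitaemia), RPMI with 10% human plasma. Incubated 72 h at 37 °C under 93% N₂/4% CO₂/3% O₂. Malstat/NBT-PES read-out at 650 nm; EC50 from dose-response curves.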

Plasmodium berghei = test: Antimalarial activity against Plasmodium berghei NK65 infected ICR mice (Mus musculus) peroral dose; format: functional
Method in brief: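 P. berghei NK65 4-day suppressive test. Male ICR mice (18-20 g) infected i.v. with 10⁶ parasitized red cells. Compounds suspended in 5% gum arabic, given orally 2 h post-infection (Day 0), then once daily Days 1-3. Day 4 tail-vein blood, parasitaemia from thin blood films; ED50 from dose-response curve.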

[6] = Toxicity in po dosed ICR mouse; format: organism-based; conditions: in vivo
Method in brief: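 Acute toxicity in mice, compound given orally. LD50 determined.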

| Compound | selectivity ratio [1] | EC50 (Plasmodium falciparum [2]) [µg/mL] | EC50 (Plasmodium falciparum [3]) [µg/mL] | EC50 (L929 [4]) [µg/mL] | Ratio EC50 (L929 [5]) | ED50 (Plasmodium berghei) [mg/kg] | LD50 [6] [mg/kg] | ED50 (Plasmodium berghei; Plasmodium berghei, NK65, po) [mg/kg] |
| --- | --- | --- | --- | --- | --- | --- | --- | --- |
| O=C(C[C@H]1NCCC[C@@H]1O)Cn1cnc2ccsc2c1=O (relative stereo) | 30 | 0.00306 (≈ 0.00996 µM) | 0.00319 (≈ 0.0104 µM) | 0.563 (≈ 1.83 µM) | 184 | 2.95 | 88 |  |
| O=C(C[C@H]1NCCC[C@@H]1O)Cn1cnc2ncnc-2c1O (relative stereo) |  | 0.506 (≈ 1.74 µM) | 0.943 (≈ 3.24 µM) | > 100 | >198 |  |  |  |
| O=C(CN1CCCC(O)C1)Cn1cnc2ccccc2c1=O (stereo not drawn) |  | > 1 | > 1 | > 100 |  |  |  |  |
| O=C(COC1CCCNC1)Cn1cnc2ccccc2c1=O (stereo not drawn) |  | > 1 | > 1 | > 100 |  |  |  |  |
| CC[C@H](O)[C@@H](CC(=O)Cn1cnc2ccccc2c1=O)NC |  | > 1 | > 1 | 6.44 (≈ 21.2 µM) | <6.44 |  |  |  |
| O=C(C[C@@H]1NCCC[C@H]1O)Cn1cnc2ccccc2c1=O (single isomer, unassigned) [FEBRIFUGINE] | 17 | 0.00142 (≈ 0.00471 µM) | 0.0014 (≈ 0.00465 µM) | 0.167 (≈ 0.554 µM) | 118 |  | 7.1 | 0.41 |
| O=C(C[C@H]1NCCC[C@@H]1O)Cn1ccc(=O)c2ccccc21 (relative stereo) |  | > 1 | > 1 | > 100 |  |  |  |  |
| O=C(C[C@H]1NCCC[C@@H]1O)Cn1nnc2ccccc2c1=O (relative stereo) |  | 0.154 (≈ 0.509 µM) |  | 16.4 (≈ 54.2 µM) | 106 |  |  |  |
| O=c1c2ccccc2ncn1CC[C@H]1NCCC[C@@H]1O |  | > 1 | > 1 | > 100 |  |  |  |  |
| O=C(C[C@H]1NCCC[C@@H]1O)Cn1cnc2ccc(F)cc2c1=O (relative stereo) |  | 0.00073 (≈ 0.00229 µM) | 0.000916 (≈ 0.00287 µM) | 0.079 (≈ 0.247 µM) | 108 |  | < 2.5 |  |
| O=c1c2ccccc2ncn1CCC[C@H]1NCCC[C@@H]1O | > 14 | 0.0225 (≈ 0.0783 µM) | 0.0236 (≈ 0.0821 µM) | 4.45 (≈ 15.5 µM) | 198 |  | > 320 | 22.5 |
| Cc1nc2ccccc2c(=O)n1CC(=O)C[C@H]1NCCC[C@@H]1O (relative stereo) |  | 0.116 (≈ 0.368 µM) | 0.19 (≈ 0.602 µM) | 15.6 (≈ 49.5 µM) | 134 |  |  |  |
| C[C@@H]1CC[C@H]2[C@@H](C)C(=O)O[C@@H]3O[C@@]4(C)CC[C@@H]1[C@]32OO4 [ARTEMISININ] |  | 0.0179 (≈ 0.0634 µM) | 0.0117 (≈ 0.0414 µM) | > 100 | >5590 |  |  |  |
| CCN(CC)CCCC(C)Nc1ccnc2cc(Cl)ccc12 (stereo not drawn) [CHLOROQUINE] |  | 0.0475 (≈ 0.148 µM) | 0.375 (≈ 1.17 µM) | 18.6 (≈ 58.1 µM) | 392 |  |  | 1.53 |
| O=c1c2ccccc2ncn1CCCC[C@H]1NCCC[C@@H]1O |  | > 1 | > 1 | > 100 |  |  |  |  |
| O=C(C[C@H]1NCCC[C@@H]1O)Nc1nc(O)c2ccccc2n1 |  | > 1 | > 1 | > 100 |  |  |  |  |
